Assay results from ChEMBL document CHEMBL1152342, “Thiazomycins, thiazolyl peptide antibiotics from Amycolatopsis fastidiosa” (2009).
Values after ≈ are worked out from the molar mass of the structure shown.

How the values were obtained:
Format in all cases: functional
Enterococcus faecium [1] = experiment: Antibacterial activity against vancomycin, linezolid-resistant Enterococcus faecium CL5791 after 20 hrs by twofold serial broth dilution method in presence of 50% human serum; conditions: CL5791, 20 h
How it was run: (§1)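 MICs by NCCLS (now CLSI) twofold serial broth dilution. Cation-adjusted Mueller Hinton broth was the standard medium, with CAMHB + 2.5% lysed horse blood used for certain strains. Cultures were incubated at 37 °C for 20 h before reading.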

Streptococcus pyogenes = experiment: Antibacterial activity against Streptococcus pyogenes CL10440 after 20 hrs by twofold serial broth dilution method; conditions: CL10440, 20 h; how it was run: as §1
Enterococcus faecium [2] = experiment: Antibacterial activity against vancomycin, linezolid-resistant Enterococcus faecium CL5791 after 20 hrs by twofold serial broth dilution method; conditions: CL5791, 20 h; how it was run: as §1
Enterococcus faecalis [3] = experiment: Antibacterial activity against vancomycin, macrolide-resistant, linezolid-sensitive Enterococcus faecalis CL5246 after 20 hrs by twofold serial broth dilution method; conditions: CL5246, 20 h; how it was run: as §1
Streptococcus pneumoniae [4] = experiment: Antibacterial activity against penicillin-sensitive Streptococcus pneumoniae CL8002 after 20 hrs by twofold serial broth dilution method; conditions: CL8002, 20 h; how it was run: as §1
[5] = tested on: Staphylococcus haemolyticus; experiment: Antibacterial activity against ampicillin-sensitive Staphylococcus haemolyticus CL8544 after 20 hrs by twofold serial broth dilution method; conditions: CL8544, 20 h; how it was run: as §1
Enterococcus faecalis [6] = experiment: Antibacterial activity against vancomycin-sensitive Enterococcus faecalis CL8516 after 20 hrs by twofold serial broth dilution method; conditions: CL8516, 20 h; how it was run: as §1
Staphylococcus aureus [7] = experiment: Antibacterial activity against vancomycin-intermediate, macrolide, methicillin-resistant Staphylococcus aureus CL5706 after 20 hrs by twofold serial broth dilution method; conditions: CL5706, 20 h; how it was run: as §1
Candida albicans = experiment: Antifungal activity against Candida albicans MY1055 after 20 hrs by twofold serial broth dilution method; conditions: MY1055, 20 h
Staphylococcus aureus [8] = experiment: Antibacterial activity against methicillin-sensitive Staphylococcus aureus MB2865 after 20 hrs by twofold serial broth dilution method; conditions: MB2865, 20 h; how it was run: as §1
[9] = tested on: Staphylococcus epidermidis; experiment: Antibacterial activity against Staphylococcus epidermidis CL8040 after 20 hrs by twofold serial broth dilution method; conditions: CL8040, 20 h; how it was run: as §1
Staphylococcus aureus [10] = experiment: Antibacterial activity against macrolide, imipenem, methicillin-resistant Staphylococcus aureus MB5393 after 20 hrs by twofold serial broth dilution method; conditions: MB5393, 20 h; how it was run: as §1
Staphylococcus aureus [11] = experiment: Antibacterial activity against macrolide, methicillin-resistant Staphylococcus aureus CL5705 after 20 hrs by twofold serial broth dilution method; conditions: CL5705, 20 h; how it was run: as §1
Staphylococcus aureus [12] = experiment: Antibacterial activity against methicillin-sensitive Staphylococcus aureus MB2865 after 20 hrs by twofold serial broth dilution method in presence of 50% human serum; conditions: MB2865, 20 h; how it was run: as §1
Streptococcus pneumoniae [13] = experiment: Antibacterial activity against penicillin-resistant Streptococcus pneumoniae CL5771 after 20 hrs by twofold serial broth dilution method; conditions: CL5771, 20 h; how it was run: as §1
Staphylococcus aureus [14] = experiment: Antibacterial activity against macrolide-sensitive, Linezolid, methicillin-resistant Staphylococcus aureus CL5814 after 20 hrs by twofold serial broth dilution method; conditions: CL5814, 20 h; how it was run: as §1

SMILES | MIC (Enterococcus faecium [1]) [µg/mL] | MIC (Streptococcus pyogenes) [µg/mL] | MIC (Enterococcus faecium [2]) [µg/mL] | MIC (Enterococcus faecalis [3]) [µg/mL] | MIC (Streptococcus pneumoniae [4]) [µg/mL] | MIC [5] [µg/mL] | MIC (Enterococcus faecalis [6]) [µg/mL] | MIC (Staphylococcus aureus [7]) [µg/mL] | MIC (Candida albicans) [µg/mL] | MIC (Staphylococcus aureus [8]) [µg/mL] | MIC [9] [µg/mL] | MIC (Staphylococcus aureus [10]) [µg/mL] | MIC (Staphylococcus aureus [11]) [µg/mL] | MIC (Staphylococcus aureus [12]) [µg/mL] | MIC (Streptococcus pneumoniae [13]) [µg/mL] | MIC (Staphylococcus aureus [14]) [µg/mL]
CC[C@H]1OC(=O)[C@H](C)[C@@H](O[C@H]2C[C@@](C)(OC)[C@@H](O)[C@H](C)O2)[C@H](C)[C@@H](O[C@@H]2O[C@H](C)C[C@H](N(C)C)[C@H]2O)[C@](C)(O)C[C@@H](C)C(=O)[C@H](C)[C@@H](O)[C@]1(C)O [ERYTHROMYCIN] | > 32 | ≤ 0.03 | > 32 | 32 (≈ 43.6 µM) | 2 (≈ 2.73 µM) | 1 (≈ 1.36 µM) | 1 (≈ 1.36 µM) | > 32 | > 32 | 0.1 (≈ 0.136 µM) | 0.25 (≈ 0.341 µM) | > 32 | > 32 | 0.1 | 2 (≈ 2.73 µM) | 1 (≈ 1.36 µM)
CC(=O)NC[C@H]1CN(c2ccc(N3CCOCC3)c(F)c2)C(=O)O1 [LINEZOLID] | > 32 | 0.5 (≈ 1.48 µM) | 32 (≈ 94.9 µM) | – | – | 2 (≈ 5.93 µM) | – | – | > 32 | – | 1 (≈ 2.96 µM) | – | – | – | – | > 32
C=C(NC(=O)c1csc(-c2nc3c(cc2O)-c2nc(cs2)C(=O)N[C@@H]([C@@H](C)O)C(=O)N/C(=C(\C)OC)c2nc(cs2)C(=O)N[C@@H]2c4nc(cs4)C(=O)N[C@@H](COC(=O)c4[nH]c5cccc6c5c4CO[C@@H]2[C@H](OC)C(=O)OC6)c2nc-3cs2)n1)C(N)=O [THIAZOMYCIN B] | 0.1 | 0.004 (≈ 0.00316 µM) | 0.004 (≈ 0.00316 µM) | 0.06 (≈ 0.0475 µM) | 0.008 (≈ 0.00633 µM) | 0.03 (≈ 0.0237 µM) | 0.1 (≈ 0.0791 µM) | 0.03 (≈ 0.0237 µM) | > 32 | 0.02 (≈ 0.0158 µM) | 0.03 (≈ 0.0237 µM) | 0.02 (≈ 0.0158 µM) | 0.03 (≈ 0.0237 µM) | 0.25 | 0.004 (≈ 0.00316 µM) | 0.02 (≈ 0.0158 µM)
CO/C(C)=C1/NC(=O)[C@H]([C@@H](C)O)NC(=O)c2csc(n2)-c2cc(O)c(-c3nc(C(N)=O)cs3)nc2-c2csc(n2)[C@@H]2COC(=O)c3[nH]c4cccc5c4c3CO[C@H]([C@H](O[C@H]3C[C@](C)(O)[C@H](N(C)C)[C@H](C)O3)C(=O)OC5)[C@H](NC(=O)c3csc1n3)c1nc(cs1)C(=O)N2 [THIAZOMYCIN C] | 0.1 | 0.006 (≈ 0.00444 µM) | 0.1 (≈ 0.0739 µM) | 0.1 (≈ 0.0739 µM) | 0.01 (≈ 0.00739 µM) | 0.1 (≈ 0.0739 µM) | > 0.1 | 0.1 (≈ 0.0739 µM) | > 32 | 0.05 (≈ 0.037 µM) | 0.1 (≈ 0.0739 µM) | 0.05 (≈ 0.037 µM) | 0.1 (≈ 0.0739 µM) | 0.1 | 0.006 (≈ 0.00444 µM) | 0.03 (≈ 0.0222 µM)
C=C(NC(=O)c1csc(-c2nc3c(cc2O)-c2nc(cs2)C(=O)N[C@@H]([C@@H](C)O)C(=O)N/C(=C(\C)OC)c2nc(cs2)C(=O)N[C@@H]2c4nc(cs4)C(=O)N[C@@H](COC(=O)c4[nH]c5cccc6c5c4CO[C@@H]2[C@H](O[C@H]2C[C@](C)(O)[C@@H](O)[C@H](C)O2)C(=O)OC6)c2nc-3cs2)n1)C(N)=O [THIAZOMYCIN D] | 1 | 0.02 (≈ 0.0143 µM) | 0.1 (≈ 0.0717 µM) | 0.1 (≈ 0.0717 µM) | 0.1 (≈ 0.0717 µM) | 0.06 (≈ 0.043 µM) | 0.1 (≈ 0.0717 µM) | 0.1 (≈ 0.0717 µM) | > 32 | 0.03 (≈ 0.0215 µM) | 0.03 (≈ 0.0215 µM) | 0.031 (≈ 0.0222 µM) | 0.1 (≈ 0.0717 µM) | 1 | 0.03 (≈ 0.0215 µM) | 0.06 (≈ 0.043 µM)
C=C(NC(=O)c1csc(-c2nc3c(cc2O)-c2nc(cs2)C(=O)N[C@@H]([C@@H](C)O)C(=O)N/C(=C(\C)OC)c2nc(cs2)C(=O)N[C@@H]([C@H](O)[C@H](O[C@H]2C[C@](C)(O)[C@H](N(C)C)[C@H](C)O2)C(=O)O)c2nc(cs2)C(=O)N[C@@H](CO)c2nc-3cs2)n1)C(N)=O [THIAZOMYCIN E1] | – | – | – | – | 200 (≈ 159 µM) | – | > 200 | – | – | 100 (≈ 79.7 µM) | – | – | – | – | – | –
C=C(NC(=O)c1csc(-c2nc3c(cc2O)-c2nc(cs2)C(=O)N[C@@H]([C@@H](C)O)C(=O)N/C(=C(\C)OC)c2nc(cs2)C(=O)N[C@@H]([C@H](O)[C@H](O)C(=O)O)c2nc(cs2)C(=O)N[C@@H](CO)c2nc-3cs2)n1)C(N)=O [THIAZOMYCIN E2] | – | – | – | – | > 200 | – | > 200 | – | – | > 200 | – | – | – | – | – | –
CO/C(C)=C1/NC(=O)[C@H]([C@@H](C)O)NC(=O)c2csc(n2)-c2cc(O)c(-c3nc(C(N)=O)cs3)nc2-c2csc(n2)[C@H](CO)NC(=O)c2csc(n2)[C@H]([C@H](O)[C@H](O)C(=O)O)NC(=O)c2csc1n2 [THIAZOMYCIN E3] | – | – | – | – | 200 (≈ 197 µM) | – | 200 (≈ 197 µM) | – | – | > 200 | – | – | – | – | – | –
C=C(NC(=O)c1csc(-c2nc3c(cc2O)-c2nc(cs2)C(=O)N[C@@H]([C@@H](C)O)C(=O)N/C(=C(\C)OC)c2nc(cs2)C(=O)N[C@@H]2c4nc(cs4)C(=O)N[C@@H](COC(=O)c4c5c6c(cccc6n4O)COC(=O)[C@@H](O[C@H]4C[C@]6(C)OCN(C)[C@@H]6[C@H](C)O4)[C@H]2OC5)c2nc-3cs2)n1)C(N)=O [THIAZOMYCIN] | 0.01 | 0.002 (≈ 0.00139 µM) | 0.002 (≈ 0.00139 µM) | 0.01 (≈ 0.00697 µM) | 0.003 (≈ 0.00209 µM) | 0.02 (≈ 0.0139 µM) | 0.02 (≈ 0.0139 µM) | 0.01 (≈ 0.00697 µM) | > 32 | 0.006 (≈ 0.00418 µM) | 0.03 (≈ 0.0209 µM) | 0.003 (≈ 0.00209 µM) | 0.01 (≈ 0.00697 µM) | 0.05 | 0.003 (≈ 0.00209 µM) | 0.01 (≈ 0.00697 µM)
